Test results published in ChEMBL document CHEMBL1153317, “Design, synthesis, and structure-activity relationship of novel CCR2 antagonists” (Bioorg Med Chem Lett, 2009).
pIC50: −log10 of the molar value.

How the values were obtained:
[1] = biological target: T1, C-C chemokine receptor type 2 (Homo sapiens, UniProt P41597); test: Displacement of [125I]hMCP1 from human CCR2 receptor expressed in CHO cells; assay type: cell-based
In short: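 CHO cells expressing human CCR2b (5 × 10⁴) incubated 60 min at room temperature with ¹²⁵I-hMCP-1 (20–50 pM) plus varied competitor concentrations in 50 mM Hepes, 5 mM MgCl₂, 1 mM CaCl₂, pH 7.4. Stopped by filtration on polyethyleneimine-presoaked GF/B filters, washed with 25 mM Hepes pH 7.5/500 mM NaCl. IC50 is the average of triplicate measurements.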
Target sequence in this assay (P41597 whole entry): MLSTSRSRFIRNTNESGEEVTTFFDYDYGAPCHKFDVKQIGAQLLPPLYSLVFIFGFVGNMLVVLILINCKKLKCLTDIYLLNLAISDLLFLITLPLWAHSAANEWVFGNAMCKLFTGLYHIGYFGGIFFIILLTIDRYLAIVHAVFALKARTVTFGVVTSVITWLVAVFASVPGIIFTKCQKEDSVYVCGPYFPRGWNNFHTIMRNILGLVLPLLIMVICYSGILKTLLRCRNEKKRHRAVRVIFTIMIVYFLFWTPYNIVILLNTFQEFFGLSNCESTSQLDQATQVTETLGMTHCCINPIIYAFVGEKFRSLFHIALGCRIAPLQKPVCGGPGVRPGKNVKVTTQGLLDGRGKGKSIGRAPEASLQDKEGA

[2] = biological target: T1, C-C chemokine receptor type 2; test: Displacement of [125I]hMCP1 from human CCR2 receptor expressed in CHO cells at 1 uM; assay type: cell-based
Target sequence in this assay (P41597 whole entry, looked up): as the sequence (P41597 whole entry) above

[3] = AUC in Sprague-Dawley rat at 3 mg/kg, po; assay type: ADME, organism-based; parameters: dose 3 mg/kg, route oral; conditions: plasma
[4] = Tmax in Sprague-Dawley rat at 3 mg/kg, po; assay type: ADME, organism-based; parameters: dose 3 mg/kg, route oral; conditions: in vivo
[5] = Cmax in Sprague-Dawley rat at 3 mg/kg, po; assay type: ADME, organism-based; parameters: dose 3 mg/kg, route oral; conditions: in vivo
[6] = Oral bioavailability in Sprague-Dawley rat at 3 mg/kg; assay type: ADME, organism-based; conditions: in vivo
[7] = AUC in Beagle dog at 2 mg/kg, po; assay type: ADME, organism-based, Canis lupus familiaris; parameters: dose 2 mg/kg, route oral; conditions: plasma
[8] = Tmax in Beagle dog at 2 mg/kg, po; assay type: ADME, organism-based, Canis lupus familiaris; parameters: dose 2 mg/kg, route oral; conditions: in vivo
[9] = Cmax in Beagle dog at 2 mg/kg, po; assay type: ADME, organism-based, Canis lupus familiaris; parameters: dose 2 mg/kg, route oral; conditions: in vivo
[10] = Oral bioavailability in Beagle dog at 2 mg/kg; assay type: ADME, organism-based, Canis lupus familiaris; conditions: in vivo
[11] = AUC in rhesus monkey at 2 mg/kg, po; assay type: ADME, organism-based, Macaca mulatta; parameters: dose 2 mg/kg, route oral; conditions: plasma
[12] = Tmax in rhesus monkey at 2 mg/kg, po; assay type: ADME, organism-based, Macaca mulatta; parameters: dose 2 mg/kg, route oral; conditions: in vivo
[13] = Cmax in rhesus monkey at 2 mg/kg, po; assay type: ADME, organism-based, Macaca mulatta; parameters: dose 2 mg/kg, route oral; conditions: in vivo
[14] = Oral bioavailability in rhesus monkey at 2 mg/kg; assay type: ADME, organism-based, Macaca mulatta; conditions: in vivo

| Structure (SMILES) | pIC50 [1] | other results |
| --- | --- | --- |
| CC(C)[C@]1(C(=O)NCc2cc(C(F)(F)F)cc(C(F)(F)F)c2)CC[C@@H](NC2CCOCC2)C1 | 8.34 |  |
| CC(C)[C@]1(C(=O)NCc2cc(C(F)(F)F)cc(C(F)(F)F)c2)CC[C@@H](NC2CCOCC2(C)C)C1 (some centres undefined) | 6.64 |  |
| CCCC1COCCC1N[C@@H]1CC[C@@](C(=O)NCc2cc(C(F)(F)F)cc(C(F)(F)F)c2)(C(C)C)C1 (some centres undefined) | 8.11 |  |
| CC(C)[C@]1(C(=O)NCc2cc(C(F)(F)F)cc(C(F)(F)F)c2)CC[C@@H](NC2CCOC2)C1 (some centres undefined) | 7.07 |  |
| CC(C)[C@]1(C(=O)NCc2cc(C(F)(F)F)cc(C(F)(F)F)c2)CC[C@@H](NC2CCSC2)C1 (some centres undefined) | 7.44 |  |
| CC(C)[C@]1(C(=O)NCc2cc(C(F)(F)F)cc(C(F)(F)F)c2)CC[C@@H](NC2Cc3ccccc3C2)C1 | 6.73 |  |
| CC1COCCC1N[C@@H]1CC[C@@](C(=O)NCc2cc(C(F)(F)F)cc(C(F)(F)F)c2)(C(C)C)C1 (stereo in doubt; 57) | 7.38 |  |
| CC(C)[C@]1(C(=O)NCc2cc(C(F)(F)F)cc(C(F)(F)F)c2)CC[C@@H](NC2CCOCC2F)C1 (stereo in doubt; 63) | 6.59 |  |
| CC1COCCC1N[C@@H]1CC[C@@](C(=O)NCc2cc(C(F)(F)F)cc(C(F)(F)F)c2)(C(C)C)C1 (stereo in doubt; 45) | 8.82 |  |
| CC(C)[C@]1(C(=O)NCc2cc(C(F)(F)F)cc(C(F)(F)F)c2)CC[C@@H](NC2CCOCC2O)C1 (some centres undefined) | 7.29 |  |
| CC(C)[C@]1(C(=O)NCc2cc(C(F)(F)F)cc(C(F)(F)F)c2)CC[C@@H](NC2CCOCC2F)C1 (stereo in doubt; 50) | 8.22 |  |
| CC(C)[C@]1(C(=O)NCc2cc(C(F)(F)F)cc(C(F)(F)F)c2)CC[C@@H](NC2CCc3ccccc32)C1 (some centres undefined) | 7.11 |  |
| CC(C)[C@]1(C(=O)NCc2cc(C(F)(F)F)cc(C(F)(F)F)c2)CC[C@@H](NC2CCOc3ccccc32)C1 (some centres undefined) | 6.38 |  |
| CC(C)[C@]1(C(=O)NCc2cc(C(F)(F)F)cc(C(F)(F)F)c2)CC[C@@H](NC2CCCOCC2)C1 (some centres undefined) | 7.52 |  |
| CC(C)[C@]1(C(=O)NCc2cc(C(F)(F)F)cc(C(F)(F)F)c2)CC[C@@H](NC2CCCCCC2)C1 | 6.76 |  |
| CC(C)[C@]1(C(=O)NCc2cc(C(F)(F)F)cc(C(F)(F)F)c2)CC[C@@H](NCC2CCOCC2)C1 | 6.44 |  |
| CC1COCCC1N[C@@H]1CC[C@@](C(=O)NCc2cc(C(F)(F)F)cc(C(F)(F)F)c2)(C(C)C)C1 (stereo in doubt; 59) | 8.92 |  |
| CCC1COCCC1N[C@@H]1CC[C@@](C(=O)NCc2cc(C(F)(F)F)cc(C(F)(F)F)c2)(C(C)C)C1 (stereo in doubt; 46) | 8.52 |  |
| CC(C)[C@]1(C(=O)NCc2cc(C(F)(F)F)cc(C(F)(F)F)c2)CC[C@@H](NC2CCC2)C1 | 6.71 |  |

| Structure (SMILES) | pIC50 [1] | other results |
| --- | --- | --- |
| CC(C)[C@]1(C(=O)NCc2cc(C(F)(F)F)cc(C(F)(F)F)c2)CC[C@@H](NC2CCc3ccccc3C2)C1 (some centres undefined) | 6.62 |  |
| CC1CC(N[C@@H]2CC[C@@](C(=O)NCc3cc(C(F)(F)F)cc(C(F)(F)F)c3)(C(C)C)C2)CCO1 (some centres undefined) | 7.55 |  |
| CC(C)[C@]1(C(=O)NCc2cc(C(F)(F)F)cc(C(F)(F)F)c2)CC[C@@H](NC2CCS(=O)(=O)CC2)C1 | 6.20 |  |
| CC(C)[C@]1(C(=O)NCc2cc(C(F)(F)F)cc(C(F)(F)F)c2)CC[C@@H](NC2CCCOC2)C1 (some centres undefined) | 7.25 |  |
| CC(C)[C@]1(C(=O)NCc2cc(C(F)(F)F)cc(C(F)(F)F)c2)CC[C@@H](NC2CCOCC2C2CC2)C1 (some centres undefined) | 6.91 |  |
| CC1COCCC1N[C@@H]1CC[C@@](C(=O)NCc2cc(C(F)(F)F)cc(C(F)(F)F)c2)(C(C)C)C1 (stereo in doubt; 58) | 8.40 |  |
| CC(C)[C@]1(C(=O)NCc2cc(C(F)(F)F)cc(C(F)(F)F)c2)CC[C@@H](NC2CCNCC2)C1 |  | Activity [2]: 21% |
| CCC1COCCC1N[C@@H]1CC[C@@](C(=O)NCc2cc(C(F)(F)F)cc(C(F)(F)F)c2)(C(C)C)C1 (stereo in doubt; 61) | 8.25 |  |
| CC(C)[C@]1(C(=O)NCc2cc(C(F)(F)F)cc(C(F)(F)F)c2)CC[C@@H](NC2CCSCC2)C1 | 7.66 |  |
| CC(C)[C@]1(C(=O)NCc2cc(C(F)(F)F)cc(C(F)(F)F)c2)CC[C@@H](NC2CCCC2)C1 | 6.81 |  |
| CC(C)[C@]1(C(=O)NCc2cc(C(F)(F)F)cc(C(F)(F)F)c2)CC[C@@H](NC2CCOCC2F)C1 (stereo in doubt; 64) | 7.84 |  |
| CC(C)[C@]1(C(=O)NCc2cc(C(F)(F)F)cc(C(F)(F)F)c2)CC[C@@H](NC2CCOCC2(O)C(F)(F)F)C1 (some centres undefined) | 6.12 |  |
| CCC1COCCC1N[C@@H]1CC[C@@](C(=O)NCc2cc(C(F)(F)F)cc(C(F)(F)F)c2)(C(C)C)C1 (stereo in doubt; 60) | 6.85 |  |
| CCC1COCCC1N[C@@H]1CC[C@@](C(=O)NCc2cc(C(F)(F)F)cc(C(F)(F)F)c2)(C(C)C)C1 (stereo in doubt; 62) | 8.52 |  |
| CC(C)[C@]1(C(=O)NCc2cc(C(F)(F)F)cc(C(F)(F)F)c2)CC[C@@H](NC2CCCCC2)C1 | 7.19 |  |
| CC(C)[C@]1(C(=O)NCc2cc(C(F)(F)F)cc(C(F)(F)F)c2)CC[C@@H](N[C@H]2CCOC[C@H]2C)C1 |  | AUC [3]: 0.76 µM·h; Tmax [4]: 15 min; Cmax [5]: 735 nM; bioavailability [6]: 42%; AUC [7]: 0.62 µM·h; Tmax [8]: 45 min; Cmax [9]: 422 nM; bioavailability [10]: 28%; AUC [11]: 0.01 µM·h; Tmax [12]: 60 min; Cmax [13]: 4 nM; bioavailability [14]: 2% |
| CC1COCC(C)C1N[C@@H]1CC[C@@](C(=O)NCc2cc(C(F)(F)F)cc(C(F)(F)F)c2)(C(C)C)C1 (some centres undefined) | 8.15 |  |
| CC(C)[C@]1(C(=O)NCc2cc(C(F)(F)F)cc(C(F)(F)F)c2)CC[C@@H](NC2CCOCC2C(F)(F)F)C1 (some centres undefined) | 8.26 |  |
| Cc1ccc(-c2ccc3c(c2)C=C(C(=O)Nc2ccc(C[N+](C)(C)C4CCOCC4)cc2)CCC3)cc1 | 7.55 |  |
